Experimental data taken from ChEMBL document CHEMBL2401735, “Synthesis and cytotoxicity of novel (thiazol-2-yl)hydrazine derivatives as promising anti-Candida agents” (Eur J Med Chem, 2013).
Values after ≈ are worked out from the molar mass of the structure shown.

Experiments:
[1] = Cytotoxicity against human Hep2 cells assessed as cell survival fraction at 50 ug/ml after 24 hrs by trypan blue exclusion assay (reference value: 97 to 98%); format: cell-based; conditions: HEp-2 cells, read-out: Survival
Escherichia coli = test: Antibacterial activity against Escherichia coli assessed as growth inhibition after 18 to 22 hrs by broth microdilution method; format: functional
Procedure, shortened: (§1)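 Bacterial isolates subcultured for purity, identified conventionally. Broth microdilution per NCCLS in Mueller-Hinton II broth; plates with growth control (no compound) and medium-only control, incubated 18-22 h at 35 °C. MIC taken as lowest concentration giving complete growth inhibition by unaided eye.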

[2] = Cytotoxicity against human Hep2 cells assessed as reduction of cell viability after 24 hrs by trypan blue exclusion assay; format: cell-based; conditions: HEp-2 cells
Procedure, shortened: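 Hep2 cells in DMEM with 10% FBS, penicillin-streptomycin, 5% CO₂, 37 °C. Cells at 1 × 10⁵/mL exposed 24 h to seven concentrations (0.005-100 µg/mL), DMSO ≤0.5% final; controls were medium alone, DMSO, and 1 mM sodium nitroprusside. Cells scraped, allowed 30 min recovery, mixed 1:1 with 0.4% trypan blue, counted by hemocytometer by two operators.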

Candida albicans = test: Anticandida activity against Candida albicans clinical isolate assessed as growth inhibition after 24 hrs by broth microdilution method; format: functional
Procedure, shortened: (§2)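 Clinical Candida isolates subcultured for purity and optimal growth before testing; compounds dissolved in DMSO. Broth microdilution per NCCLS in Sabouraud dextrose broth, serial dilutions, inoculum about 10³/mL, with growth control and medium-only control; 24 h incubation at 37 °C. MIC is the lowest concentration giving complete visible inhibition.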

Klebsiella oxytoca = test: Antibacterial activity against Klebsiella oxytoca assessed as growth inhibition after 18 to 22 hrs by broth microdilution method; format: functional; procedure, shortened: as §1
Nakaseomyces glabratus = test: Anticandida activity against Candida glabrata clinical isolate assessed as growth inhibition after 24 hrs by broth microdilution method; format: functional; procedure, shortened: as §2
Candida tropicalis = test: Anticandida activity against Candida tropicalis clinical isolate assessed as growth inhibition after 24 hrs by broth microdilution method; format: functional; procedure, shortened: as §2
Candida parapsilosis = test: Anticandida activity against Candida parapsilosis clinical isolate assessed as growth inhibition after 24 hrs by broth microdilution method; format: functional; conditions: Lodderomyces parapsilosis; procedure, shortened: as §2
Enterobacter sp. = test: Antibacterial activity against Enterobacter spp. assessed as growth inhibition after 18 to 22 hrs by broth microdilution method; format: functional; procedure, shortened: as §1
[3] = Cytotoxicity against human Hep2 cells assessed as cell survival fraction at 100 ug/ml after 24 hrs by trypan blue exclusion assay (reference value: 97 to 98%); format: cell-based; conditions: HEp-2 cells, read-out: Survival
Proteus mirabilis = test: Antibacterial activity against Proteus mirabilis assessed as growth inhibition after 18 to 22 hrs by broth microdilution method; format: functional; procedure, shortened: as §1
Enterococcus faecalis = test: Antibacterial activity against […] assessed as growth inhibition after 18 to 22 hrs by broth microdilution method; format: functional; procedure, shortened: as §1
[4] = Cytotoxicity against human Hep2 cells assessed as cell survival fraction at 0.05 ug/ml after 24 hrs by trypan blue exclusion assay (reference value: 97 to 98%); format: cell-based; conditions: HEp-2 cells, read-out: Survival
[5] = Cytotoxicity against human Hep2 cells assessed as cell survival fraction at 0.5 ug/ml after 24 hrs by trypan blue exclusion assay (reference value: 97 to 98%); format: cell-based; conditions: HEp-2 cells, read-out: Survival
Pichia kudriavzevii = test: Anticandida activity against Candida krusei clinical isolate assessed as growth inhibition after 24 hrs by broth microdilution method; format: functional; procedure, shortened: as §2
[6] = Cytotoxicity against human Hep2 cells assessed as cell survival fraction at 0.005 ug/ml after 24 hrs by trypan blue exclusion assay (reference value: 97 to 98%); format: cell-based; conditions: HEp-2 cells, read-out: Survival
Staphylococcus aureus = test: Antibacterial activity against Staphylococcus aureus assessed as growth inhibition after 18 to 22 hrs by broth microdilution method; format: functional; procedure, shortened: as §1
[Candida] sake = Anticandida activity against Candida sake clinical isolate assessed as growth inhibition after 24 hrs by broth microdilution method; format: functional; conditions: Fermentozyma sake; procedure, shortened: as §2
Staphylococcus warneri = test: Antibacterial activity against Staphylococcus warneri assessed as growth inhibition after 18 to 22 hrs by broth microdilution method; format: functional; procedure, shortened: as §1
[7] = test system: Streptococcus alpha-hemolyticus; test: Antibacterial activity against Streptococcus alpha-hemolyticus assessed as growth inhibition after 18 to 22 hrs by broth microdilution method
[8] = Cytotoxicity against human Hep2 cells assessed as cell survival fraction at 10 ug/ml after 24 hrs by trypan blue exclusion assay (reference value: 97 to 98%); format: cell-based; conditions: HEp-2 cells, read-out: Survival
[9] = Cytotoxicity against human Hep2 cells assessed as cell survival fraction at 5 ug/ml after 24 hrs by trypan blue exclusion assay (reference value: 97 to 98%); format: cell-based; conditions: HEp-2 cells, read-out: Survival

Row | SMILES | viability at 24 h, 50 ug/ml [1] [%] | MIC (Escherichia coli) [µg/mL] | CC50 at 24 h [2] [µg/mL] | MIC (Candida albicans) [µg/mL] | MIC (Klebsiella oxytoca) [µg/mL] | MIC (Nakaseomyces glabratus) [µg/mL] | MIC (Candida tropicalis) [µg/mL] | MIC (Candida parapsilosis) [µg/mL] | MIC (Enterobacter sp.) [µg/mL] | viability at 24 h, 100 ug/ml [3] [%] | MIC (Proteus mirabilis) [µg/mL] | MIC (Enterococcus faecalis) [µg/mL] | viability at 24 h, 0.05 ug/ml [4] [%] | viability at 24 h, 0.5 ug/ml [5] [%] | MIC (Pichia kudriavzevii) [µg/mL] | viability at 24 h, 0.005 ug/ml [6] [%] | MIC (Staphylococcus aureus) [µg/mL] | MIC ([Candida] sake) [µg/mL] | MIC (Staphylococcus warneri) [µg/mL] | MIC [7] [µg/mL] | other results
1 | C=CCC/C(C)=N/Nc1nc(-c2ccc(OC)cc2)cs1 | 0 | > 256 | 35 (≈ 116 µM) | 0.5 (≈ 1.66 µM) | > 256 | 0.5 (≈ 1.66 µM) | 2 (≈ 6.64 µM) | 2 (≈ 6.64 µM) | > 256 | 0 | > 256 | > 256 | 91.2 | 83 | 2 (≈ 6.64 µM) | 94 | > 256 | 2 (≈ 6.64 µM) | > 256 | > 256 | viability at 24 h, 10 ug/ml [8]: 72.4%; viability at 24 h, 5 ug/ml [9]: 84%
2 | CCCC/C(CC)=N/Nc1nc(-c2ccc(OC)cc2)cs1 | 0 | > 256 | 35 (≈ 110 µM) | 0.25 (≈ 0.788 µM) | > 256 | 0.5 (≈ 1.58 µM) | 2 (≈ 6.3 µM) | 2 (≈ 6.3 µM) | > 256 | 0 | > 256 | > 256 | 90.2 | 84 | 2 (≈ 6.3 µM) | 93 | > 256 | 2 (≈ 6.3 µM) | > 256 | > 256 | viability at 24 h, 10 ug/ml [8]: 70.2%; viability at 24 h, 5 ug/ml [9]: 81%
3 | CCCCC/C(C)=N/Nc1nc(-c2ccc(OC)cc2OC)cs1 | – | > 256 | – | 64 (≈ 184 µM) | > 256 | 128 (≈ 368 µM) | 256 (≈ 737 µM) | 256 (≈ 737 µM) | > 256 | – | > 256 | > 256 | – | – | 256 (≈ 737 µM) | – | > 256 | 256 (≈ 737 µM) | > 256 | > 256 | –
4 | CCCCCC/C(C)=N/Nc1nc(-c2ccc(OC)cc2)cs1 | – | > 256 | – | 8 (≈ 24.1 µM) | > 256 | 8 (≈ 24.1 µM) | 32 (≈ 96.5 µM) | 16 (≈ 48.3 µM) | > 256 | – | > 256 | > 256 | – | – | 16 (≈ 48.3 µM) | – | > 256 | 16 (≈ 48.3 µM) | > 256 | > 256 | –
5 | C/C(=N\Nc1nc(-c2ccc(Cl)cc2Cl)cs1)C1CCCCC1 | 0 | > 256 | 42 (≈ 114 µM) | 0.25 (≈ 0.679 µM) | > 256 | 2 (≈ 5.43 µM) | 2 (≈ 5.43 µM) | 2 (≈ 5.43 µM) | > 256 | 0 | > 256 | > 256 | 96 | 95 | 2 (≈ 5.43 µM) | 97.2 | > 256 | 2 (≈ 5.43 µM) | > 256 | > 256 | viability at 24 h, 10 ug/ml [8]: 88%; viability at 24 h, 5 ug/ml [9]: 94%
6 | Clc1ccc(-c2csc(NN=C3CCCCCCC3)n2)c(Cl)c1 | 0 | > 256 | 41 (≈ 111 µM) | 0.5 (≈ 1.36 µM) | > 256 | 2 (≈ 5.43 µM) | 2 (≈ 5.43 µM) | 8 (≈ 21.7 µM) | > 256 | 0 | > 256 | > 256 | 93 | 92.4 | 2 (≈ 5.43 µM) | 94 | > 256 | 2 (≈ 5.43 µM) | > 256 | > 256 | viability at 24 h, 10 ug/ml [8]: 87.5%; viability at 24 h, 5 ug/ml [9]: 90%
7 | CCC/C(C)=N/Nc1nc(-c2ccc(Cl)cc2Cl)cs1 | – | > 256 | – | 2 (≈ 6.09 µM) | > 256 | 2 (≈ 6.09 µM) | 4 (≈ 12.2 µM) | 256 (≈ 780 µM) | > 256 | – | > 256 | > 256 | – | – | 256 (≈ 780 µM) | – | > 256 | 256 (≈ 780 µM) | > 256 | > 256 | –
